Drawing on ChEMBL document CHEMBL3994593, “Diterpenoids of the Cassane Type from Caesalpinia decapetala” (J Nat Prod, 2016), this text covers IC50 for 14 molecules.

A value given as a limit tells only on which side of the number the result lay.

Holding throughout (format): functional, cell-based
In one assay the test system is B16. Briefly: Cytotoxicity against mouse B16 cells assessed as reduction in cell viability after 48 hrs by MTT assay. As to conditions: B16, 48 h. The procedure, abridged:
(§1)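 Cells grown in RPMI 1640 with 10% FBS, penicillin/streptomycin, at 37 °C, 5% CO2. Seeded at 5000 cells/well, compounds added after 24 h, then 48 h incubation; MTT formazan read at 570 nm. Five concentrations (50, 25, 10, 2.5, 1 μM), 0.5% DMSO final, triplicate experiments; IC50 as mean ± SEM. Gemcitabine and cisplatin as positive controls.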
Background: Tetrazolium assays rely on reduction of a dye to a coloured formazan, in cell work by metabolically active cells.

In a further assay the test system is B-cell. Kind of assay: Cytotoxicity against LPS-stimulated Balb/c mouse B cells assessed as reduction in cell viability after 48 hrs by MTT assay. The procedure, abridged:
(§2)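 Splenocytes from three male Balb/c mice (4−6 weeks); T and B cells enriched on nylon-wool column, stimulated with 5 μg/mL ConA (T) or 10 μg/mL LPS (B). Then handled as the tumor-cell MTT assay: 48 h exposure, 570 nm read, five concentrations 1–50 μM, 0.5% DMSO final, triplicate. Cyclosporin A and mycophenolate mofetil as positive controls.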

Another assay has as its system T-cell. Briefly: Cytotoxicity against ConA-stimulated Balb/c mouse T cells assessed as reduction in cell viability after 48 hrs by MTT assay. The procedure, abridged: as §2
Another assay relates to A2780. Briefly: Cytotoxicity against human A2780 cells assessed as reduction in cell viability after 48 hrs by MTT assay. The following applies: A2780, 48 h. The procedure, abridged:
as §1

The next assay has as its system Panc02. Kind of assay: Cytotoxicity against mouse Panc02 cells assessed as reduction in cell viability after 48 hrs by MTT assay. As to conditions: Panc02, 48 h. The procedure, abridged:
as §1

In a further assay the test system is SW1990. Briefly: Cytotoxicity against human SW1990 cells assessed as reduction in cell viability after 48 hrs by MTT assay. As to conditions: SW1990, 48 h. The procedure, abridged: as §1
For another assay, the system named is HepG2. Briefly: Cytotoxicity against human HepG2 cells assessed as reduction in cell viability after 48 hrs by MTT assay. As to conditions: HepG2, 48 h. The procedure, abridged:
as §1

As to `COC(=O)[C@]1(C)CCC[C@]23CO[C@H]4c5occc5[C@H](C)[C@@H]([C@H]42)[C@@H](OC(C)=O)C[C@H]31`, the IC50 with B16, with B-cell, with T-cell, with A2780 and with Panc02 was > 10 µM in each case.
Consider `COC(=O)[C@]1(C)[C@@H](O)CC[C@@]23C(=O)O[C@H]4c5occc5[C@H](C)[C@H](CC[C@@H]12)[C@H]43`, for which the IC50 in the assay with B16 was > 10 µM; in the assay on B-cell, > 10 µM; with SW1990, 2900 to 8900 nM; with T-cell, > 10 µM; with A2780, > 10 µM; with Panc02, > 10 µM.
Take `COC(=O)[C@@]1(C)[C@@H](OC(C)=O)CC[C@]2(C(=O)O)[C@H]3Cc4occc4[C@H](C)[C@@H]3CC[C@@H]12`: the IC50 with B16, in the assay with B-cell, with T-cell, in the assay on A2780 and in the assay with Panc02 was > 10 µM in each case.
As to `COC(=O)[C@]1(C)[C@@H](OC(C)=O)CC[C@@]23CO[C@H]4c5occc5[C@H](C)[C@H](CC[C@H]21)[C@H]43`, the IC50 with B16, with B-cell, with T-cell, with A2780 and with Panc02 was > 10 µM each time.
For `Nc1ccn([C@@H]2O[C@H](CO)[C@@H](O)C2(F)F)c(=O)n1` [GEMCITABINE], in the assay on SW1990, the IC50 turned out to be 2300 nM.
Regarding `COC(=O)[C@@]1(C)[C@@H]2CC[C@@H]3[C@@H]4[C@@H](OC[C@@]42CC[C@@H]1O)c1occc1[C@@H]3C`, the IC50 in the assay on B16 is > 10 µM; with B-cell, > 10 µM; with SW1990 it was 2900 to 8900 nM; in the assay with T-cell, > 10 µM; in the assay on A2780, > 10 µM; in the assay with Panc02, > 10 µM.
`COC(=O)[C@]1(C)CCC[C@]23CO[C@H]4c5occc5[C@H](C)[C@@H]([C@H]42)[C@@H](O)C[C@H]31`: the IC50 in the assay with B16 is > 10 µM; in the assay with B-cell it was > 10 µM; with SW1990, 2900 to 8900 nM; in the assay with T-cell, > 10 µM; in the assay with A2780 it was > 10 µM; in the assay on Panc02, > 10 µM.
With `COC(=O)[C@]1(C)[C@@H](OC(C)=O)CC[C@@]23C(=O)O[C@H]4c5occc5[C@H](C)[C@H](CC[C@@H]12)[C@H]43`, the IC50 with B16, in the assay on B-cell, in the assay on T-cell, in the assay on A2780 and in the assay with Panc02 was > 10 µM throughout.
On to `COC(=O)[C@]1(C)CCC[C@@]2(COC(C)=O)[C@H]1[C@H](O)C[C@H]1[C@@H](C)C3=CC(=O)O[C@]3(OC)C[C@@H]12`, for which the IC50 in the assay on B16, in the assay with B-cell, in the assay on T-cell, in the assay with A2780 and with Panc02 was > 10 µM throughout.
Turning to `COC(=O)[C@]1(C)CCC[C@@]2(COC(C)=O)[C@H]1[C@H](O)C[C@H]1[C@@H](C)c3ccoc3C[C@@H]12`, the IC50 with B16 was > 10 µM; in the assay on B-cell, > 10 µM; in the assay with SW1990, 2900 to 8900 nM; in the assay on T-cell, > 10 µM; with A2780, > 10 µM; with HepG2, 3.9 µM. Besides, in the assay on Panc02, the IC50 was > 10 µM.
`COC(=O)[C@]1(C)CCC[C@]23C(O)O[C@H](C[C@H]4[C@@H](C)c5ccoc5C[C@@H]42)[C@H]31` (some centres not stated): the IC50 in the assay on B16, in the assay with B-cell, in the assay with T-cell, with A2780 and in the assay with Panc02 was > 10 µM throughout.
In the case of `COC(=O)[C@]1(C)CCC[C@]2(COC(C)=O)c3cc4occc4c(C)c3C[C@@H](OC(C)=O)[C@H]21`, the IC50 with B16 was > 10 µM; in the assay with B-cell, > 10 µM; in the assay on SW1990, 2900 to 8900 nM; in the assay on T-cell, > 10 µM; in the assay on A2780 it was > 10 µM; in the assay with Panc02, > 10 µM.
For `C=C1CC[C@@H]2[C@](C)(CCC[C@]2(C)C(=O)O)[C@H]1CC(=O)/C(C)=C/CO`, the IC50 with B16, in the assay with B-cell, with T-cell, in the assay with A2780 and in the assay on Panc02 was > 10 µM in each case.
Consider `C=C1CC[C@@H]2[C@](C)(CCC[C@]2(C)C(=O)O)[C@H]1/C=C/C(C)=O`, for which the IC50 in the assay on B16, in the assay with B-cell, in the assay on T-cell, in the assay on A2780 and in the assay on Panc02 was > 10 µM each time.

Usually IC50 stands for the concentration needed to halve the response being measured.
